Assay results gathered from unrelated publications.
Protocols differ between the studies behind these lines.
Target: Mitogen-activated protein kinase kinase kinase 1 (MAP3K1, Homo sapiens, UniProt Q13233)

CC1CCCN1c1nccc(-c2cnn3ncccc23)n1 (stereo not shown) — remaining binding (binding; 1 µM): 87%
COc1cc(/C=C/C(=O)CC(=O)/C=C/c2ccc(O)c(OC)c2)ccc1O — activity vs control (enzyme activity; inhibitor; 1 µM): 89%
Oc1cccc(-c2nc(N3CCOCC3)c3oc4ncccc4c3n2)c1 — remaining activity (enzyme activity; inhibitor; 10 µM): 97%
COc1cc(Nc2cnc(C#N)c(O[C@H](C)CN(C)C)n2)ncc1-c1cnn(C)c1 — remaining activity (enzyme activity; inhibitor; radiometric; 1 µM): 92%
CC(C)(O)[C@H]1CC[C@H](Nc2ccc3ncc(-c4cccc(C(F)(F)F)c4)n3n2)CC1 — remaining activity (enzyme activity; inhibitor; 1 µM): 99%
CC(C)(C)c1nc2c(s1)c1nc(N)ncc1c1ccc(NS(=O)(=O)c3c(F)cccc3F)c(F)c12 — remaining activity (enzyme activity; inhibitor; radiometric; 1 µM): 90%
Nc1ncnc2occ(-c3ccc(NC(=O)Nc4cc(C(F)(F)F)ccc4F)cc3)c12 — remaining signal (cell-free assay; inhibitor; 20 µM): 6.9%
Cc1sc(C(=O)NC2COC2)cc1-n1cc(NC(=O)Nc2c(F)cccc2Cl)cn1 — remaining activity (enzyme activity; inhibitor; 10 µM): 94.5%
CN(C)C(=O)Cn1cc(-c2nc([C@@](C)(c3ccc(-c4cnc(N)nc4)cc3)C3CC3)no2)cn1 — remaining binding (cell-free assay; competition with immobilised ligand; 1 µM): 90%
Cn1c(=O)n(-c2ccc(C(C)(C)C#N)cc2)c2c3cc(-c4cnc5ccccc5c4)ccc3ncc21 — remaining activity (enzyme activity; inhibitor; 10 µM): 67%
Cc1ccc(C(=O)Nc2ccc(CN3CCN(C)CC3)c(C(F)(F)F)c2)cc1C#Cc1cnc2cccnn12 — remaining activity (enzyme activity; inhibitor; 23.5 nM): 82%
CC(C)(C)c1nc(-c2cccc(NS(=O)(=O)c3c(F)cccc3F)c2F)c(-c2ccnc(N)n2)s1 — remaining activity (enzyme activity; inhibitor; radiometric; 1 µM): 84%
CS(=O)(=O)NCC[C@H](NC(=O)c1cncc2c1cnn2-c1ccc(F)cc1)c1ccnc(S(C)(=O)=O)c1 — remaining binding (cell-free assay; competition with immobilised ligand; 1 µM): 100%
FC(F)(F)Oc1cccc(-c2cnc3ccc(-c4ccncc4)nn23)c1 — activity vs control (enzyme activity; inhibitor; radiometric; 1 µM): 94%
O=C(Nc1cnn(-c2csc(C(=O)NC3COC3)c2)c1)Nc1c(F)cccc1Cl — remaining activity (enzyme activity; inhibitor; 5 µM): 98.7%
CN(C)C(=O)Cn1cc(-c2nc(C3(c4ccc(-c5cnc(N)nc5)cc4)CC3)no2)cn1 — remaining binding (cell-free assay; competition with immobilised ligand; 1 µM): 77%
